For data set [1], the target named is T1, Broad substrate specificity ATP-binding cassette transporter ABCG2 (Homo sapiens, UniProt Q9UNQ0).
T1 sequence (Q9UNQ0 whole entry): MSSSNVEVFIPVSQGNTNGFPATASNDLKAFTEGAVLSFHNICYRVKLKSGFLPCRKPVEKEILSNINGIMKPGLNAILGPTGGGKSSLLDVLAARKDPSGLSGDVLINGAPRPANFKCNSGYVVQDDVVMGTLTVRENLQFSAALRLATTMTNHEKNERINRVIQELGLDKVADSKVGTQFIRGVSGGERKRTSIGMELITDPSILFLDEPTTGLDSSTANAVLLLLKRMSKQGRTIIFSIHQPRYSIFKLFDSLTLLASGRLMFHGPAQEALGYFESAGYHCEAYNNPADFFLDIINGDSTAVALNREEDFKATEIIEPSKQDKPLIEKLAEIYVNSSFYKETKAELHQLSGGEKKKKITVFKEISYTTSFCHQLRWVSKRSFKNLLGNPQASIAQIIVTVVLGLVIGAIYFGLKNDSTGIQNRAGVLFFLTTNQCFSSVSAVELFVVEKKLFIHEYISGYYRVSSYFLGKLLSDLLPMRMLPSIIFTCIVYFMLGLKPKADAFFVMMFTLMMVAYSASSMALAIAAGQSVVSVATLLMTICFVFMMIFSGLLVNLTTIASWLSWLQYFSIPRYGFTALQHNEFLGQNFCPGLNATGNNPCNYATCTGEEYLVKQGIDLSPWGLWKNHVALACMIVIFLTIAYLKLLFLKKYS
In words: Inhibition of ABCG2 (unknown origin) transfected in HEK293 cells assessed as inhibition of mitoxantrone efflux after 30 mins by flow cytometry relative to control. It is filed as cell-based. Background: Flow cytometry measures light scatter and fluorescence of single cells or particles in a stream.

Data set [2] has as its target T1, Broad substrate specificity ATP-binding cassette transporter ABCG2. In words: Inhibition of human ABCG2 ATPase activity transfected in Sf9 insect cells using quercetin as substrate after 30 mins by colorimetry relative to control. In short, it runs like this: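 Vanadate-sensitive ATPase of cholesterol-loaded human ABCG2 Sf9 membranes (0.5 mg/mL; 10 μg/sample), 50 mM Tris-HCl/50 mM NaCl pH 8.0, with 2 μM quercetin. ATP-Mg 3.9 mM, 30 min, 37 °C. Phosphate measured colorimetrically at 880 nm. Coupled activity = total minus basal, taken as 100%. IC50 is the concentration giving 50% inhibition.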

Data set [3] relates to ATP-binding cassette sub-family G member 2 (Homo sapiens). Briefly: Inhibition of ABCG2-mediated mitoxantrone efflux in mitoxantrone-selected human PANC1 cells overexpressing ABCG2. The note with it: PANC-1.
For a further data set, the target named is T2, ABCG2 (Homo sapiens, UniProt Q9UNQ0).
T2 sequence (Q9UNQ0 whole entry): T1 sequence (Q9UNQ0 whole entry)
Briefly: Inhibition of ABCG2 (unknown origin) transfected in HEK293 cells assessed as inhibition of mitoxantrone efflux at 5 uM after 30 mins by flow cytometry relative to control. It is filed as cell-based. The note with it: HEK293 cells transfected with ABCG2, probe mitoxantrone. An outline of the steps: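 HEK293-ABCG2 cells (1.5 × 10⁵/well, grown 48 h) exposed to 5 μM mitoxantrone for 30 min at 37 °C with compound (increasing concentrations up to 10 μM); washed, trypsinized, FL4 flow cytometry, ≥10 000 events.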

Data set [4] deals with Multidrug resistance-associated protein 1 (Homo sapiens, UniProt P33527). Briefly: Inhibition of ABCC1 (unknown origin) transfected in HEK293 cells assessed as inhibition of calcein-AM efflux up to 10 uM after 30 mins by flow cytometry relative to control. It is filed as cell-based. The note with it: hek293, 0.5 h. In short, it runs like this: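 HEK293-ABCC1 cells (2 × 10⁵/well, kept in 200 μg/mL hygromycin B) were exposed to 0.2 μM calcein-AM for 30 min at 37 °C with bis-chalcone at 1 or 10 μM. Calcein was read by FL1 flow cytometry, ≥10 000 events. Inhibition was expressed relative to HEK293/pcDNA5 cells, whose maximal accumulation equals complete inhibition.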
Chain of Multidrug resistance-associated protein 1 (P33527 whole entry): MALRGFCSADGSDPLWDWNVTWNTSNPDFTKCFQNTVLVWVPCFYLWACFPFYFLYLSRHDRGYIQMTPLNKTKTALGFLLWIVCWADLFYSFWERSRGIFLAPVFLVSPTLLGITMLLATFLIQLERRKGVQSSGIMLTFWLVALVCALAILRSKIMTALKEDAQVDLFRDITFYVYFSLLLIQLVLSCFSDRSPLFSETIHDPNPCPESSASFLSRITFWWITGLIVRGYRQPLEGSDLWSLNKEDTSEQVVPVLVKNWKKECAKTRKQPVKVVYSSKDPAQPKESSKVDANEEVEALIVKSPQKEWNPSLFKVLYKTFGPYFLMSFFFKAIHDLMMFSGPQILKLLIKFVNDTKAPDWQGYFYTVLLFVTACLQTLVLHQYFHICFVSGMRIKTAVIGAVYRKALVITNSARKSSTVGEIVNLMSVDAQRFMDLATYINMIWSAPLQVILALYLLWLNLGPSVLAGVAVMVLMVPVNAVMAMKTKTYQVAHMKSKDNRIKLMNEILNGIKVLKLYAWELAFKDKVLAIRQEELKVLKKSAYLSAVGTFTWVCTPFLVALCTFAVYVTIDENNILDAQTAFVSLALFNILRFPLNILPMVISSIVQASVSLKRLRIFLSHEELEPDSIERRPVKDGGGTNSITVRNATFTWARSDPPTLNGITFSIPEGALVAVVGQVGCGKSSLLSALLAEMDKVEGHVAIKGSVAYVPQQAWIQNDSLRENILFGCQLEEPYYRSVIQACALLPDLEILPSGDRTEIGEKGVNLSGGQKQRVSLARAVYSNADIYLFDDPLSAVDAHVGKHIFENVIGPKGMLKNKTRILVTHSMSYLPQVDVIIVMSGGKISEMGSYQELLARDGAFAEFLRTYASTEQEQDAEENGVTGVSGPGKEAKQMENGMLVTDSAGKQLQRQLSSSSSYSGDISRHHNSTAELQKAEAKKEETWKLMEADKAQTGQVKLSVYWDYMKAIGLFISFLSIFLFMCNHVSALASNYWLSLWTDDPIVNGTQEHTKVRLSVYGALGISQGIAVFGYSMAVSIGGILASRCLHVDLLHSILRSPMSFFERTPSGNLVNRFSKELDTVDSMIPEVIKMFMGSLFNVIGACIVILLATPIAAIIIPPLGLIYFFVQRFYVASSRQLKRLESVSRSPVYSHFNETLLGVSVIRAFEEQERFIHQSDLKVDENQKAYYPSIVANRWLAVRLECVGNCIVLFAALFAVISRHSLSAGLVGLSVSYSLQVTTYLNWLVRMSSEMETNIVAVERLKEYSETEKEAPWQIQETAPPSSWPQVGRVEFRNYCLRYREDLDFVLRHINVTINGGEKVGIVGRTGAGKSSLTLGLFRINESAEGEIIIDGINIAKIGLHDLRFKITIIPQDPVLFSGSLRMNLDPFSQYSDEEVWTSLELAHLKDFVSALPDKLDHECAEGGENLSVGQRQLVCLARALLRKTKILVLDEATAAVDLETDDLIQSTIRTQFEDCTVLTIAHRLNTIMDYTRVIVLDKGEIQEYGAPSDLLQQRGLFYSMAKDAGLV

Data set [5] concerns the target T1, Broad substrate specificity ATP-binding cassette transporter ABCG2. Briefly: Inhibition of ABCG2 (unknown origin) transfected in HEK293 cells assessed as inhibition of mitoxantrone efflux at 5 uM after 30 mins in presence of 0.02 uM Ko143 by flow cytometry. It is filed as cell-based.
A further data set has as its system HEK293. Briefly: Cytotoxicity against HEK293 cells overexpressing ABCG2 at 0.1 uM after 72 hrs by MTT assay. The format is ADME, cell-based. The note with it: human, hek293, 72 h. An outline of the steps: (§1)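 HEK293-ABCG2 and vector-control HEK293-pcDNA3.1 cells were seeded at 1 × 10⁴/well and grown 24 h, then exposed 72 h to mitoxantrone (0–25 nM). ABCG2 cells were also given bis-chalcone at 0.1 or 0.5 μM. MTT was added for 4 h, formazan dissolved in DMSO/ethanol (1:1) and read at 570 nm. IC50 = mitoxantrone concentration giving 50% survival.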

Data set [6] concerns the target T1, Broad substrate specificity ATP-binding cassette transporter ABCG2. Briefly: Inhibition of ABCG2 (unknown origin)-mediated mitoxantrone efflux transfected in HEK293 cells assessed as potentiation of mitoxantrone-induced cytotoxicity at 0.1 uM after 72 hrs by MTT assay. The conditions noted are these: hek293, 72 h. It is filed as cell-based. An outline of the steps:
as §1
(Tetrazolium dyes change colour on reduction, which living cells bring about.)

Data set [7] has as its target ATP-dependent translocase ABCB1 (Homo sapiens, UniProt P08183). Briefly: Inhibition of ABCB1 (unknown origin) transfected in mouse NIH/3T3 cells assessed as inhibition of mitoxantrone efflux up to 10 uM after 30 mins by flow cytometry relative to control. The conditions noted are these: nih/3t3, 0.5 h. The format is cell-based. In short, it runs like this: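 NIH-3T3-ABCB1 cells (1.5 × 10⁵/well, 48 h, kept in 60 ng/mL colchicine) were given 5 μM mitoxantrone for 30 min at 37 °C with bis-chalcone at 1 or 10 μM. Fluorescence was read by FL4 flow cytometry, ≥10 000 events. Inhibition was expressed relative to parental NIH-3T3 cells, whose maximal accumulation was taken as complete inhibition.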

The subject of a further data set is PANC-1. In words: Selectivity ratio of EC50 for human PANC1 cells overexpressing ABCG2 to EC50 for human H460 cells overexpressing ABCG2. It is filed as functional.
In data set [8] the target is T1, Broad substrate specificity ATP-binding cassette transporter ABCG2. Briefly: Inhibition of human ABCG2 transfected in Sf9 insect cells assessed as inhibition of basal ATPase activity in absence of substrate drug after 30 mins by colorimetry. The note with it: sf9, 0.5 h. In short, it runs like this:
(§2)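 Cholesterol-loaded membranes from Sf9 cells overexpressing human ABCG2 (0.5 mg/mL; 10 μg/sample) in 50 mM Tris-HCl, 50 mM NaCl, pH 8.0, with or without 0.33 mM orthovanadate, no transport substrate; started with 3.9 mM ATP-Mg, 30 min at 37 °C; stopped with SDS; phosphate released read with molybdate/ascorbic acid at 880 nm; vanadate-sensitive basal activity taken as 100%.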

A further data set concerns the target T3, ABCG2 ATPase (Homo sapiens, UniProt Q9UNQ0).
T3 sequence (Q9UNQ0 whole entry): T1 sequence (Q9UNQ0 whole entry)
In words: Activation of human ABCG2 transfected in Sf9 insect cells assessed as stimulation of basal ATPase activity in absence of substrate drug after 30 mins by colorimetry. The note with it: Sf9 insect cells transfected with human ABCG2, read-out: FC. An outline of the steps:
as §2

For data set [9], the target named is T1, Broad substrate specificity ATP-binding cassette transporter ABCG2. In words: Inhibition of ABCG2 (unknown origin) transfected in HEK293 cells assessed as inhibition of mitoxantrone efflux at 5 uM after 30 mins in presence of 0.1 uM chromone 1 by flow cytometry. The format is cell-based.
Data set [10] is described as follows: Selectivity ratio of EC50 for human H23 cells overexpressing ABCG2 to EC50 for human H460 cells overexpressing ABCG2. The format is functional.

Chain of ATP-dependent translocase ABCB1 (P08183 whole entry): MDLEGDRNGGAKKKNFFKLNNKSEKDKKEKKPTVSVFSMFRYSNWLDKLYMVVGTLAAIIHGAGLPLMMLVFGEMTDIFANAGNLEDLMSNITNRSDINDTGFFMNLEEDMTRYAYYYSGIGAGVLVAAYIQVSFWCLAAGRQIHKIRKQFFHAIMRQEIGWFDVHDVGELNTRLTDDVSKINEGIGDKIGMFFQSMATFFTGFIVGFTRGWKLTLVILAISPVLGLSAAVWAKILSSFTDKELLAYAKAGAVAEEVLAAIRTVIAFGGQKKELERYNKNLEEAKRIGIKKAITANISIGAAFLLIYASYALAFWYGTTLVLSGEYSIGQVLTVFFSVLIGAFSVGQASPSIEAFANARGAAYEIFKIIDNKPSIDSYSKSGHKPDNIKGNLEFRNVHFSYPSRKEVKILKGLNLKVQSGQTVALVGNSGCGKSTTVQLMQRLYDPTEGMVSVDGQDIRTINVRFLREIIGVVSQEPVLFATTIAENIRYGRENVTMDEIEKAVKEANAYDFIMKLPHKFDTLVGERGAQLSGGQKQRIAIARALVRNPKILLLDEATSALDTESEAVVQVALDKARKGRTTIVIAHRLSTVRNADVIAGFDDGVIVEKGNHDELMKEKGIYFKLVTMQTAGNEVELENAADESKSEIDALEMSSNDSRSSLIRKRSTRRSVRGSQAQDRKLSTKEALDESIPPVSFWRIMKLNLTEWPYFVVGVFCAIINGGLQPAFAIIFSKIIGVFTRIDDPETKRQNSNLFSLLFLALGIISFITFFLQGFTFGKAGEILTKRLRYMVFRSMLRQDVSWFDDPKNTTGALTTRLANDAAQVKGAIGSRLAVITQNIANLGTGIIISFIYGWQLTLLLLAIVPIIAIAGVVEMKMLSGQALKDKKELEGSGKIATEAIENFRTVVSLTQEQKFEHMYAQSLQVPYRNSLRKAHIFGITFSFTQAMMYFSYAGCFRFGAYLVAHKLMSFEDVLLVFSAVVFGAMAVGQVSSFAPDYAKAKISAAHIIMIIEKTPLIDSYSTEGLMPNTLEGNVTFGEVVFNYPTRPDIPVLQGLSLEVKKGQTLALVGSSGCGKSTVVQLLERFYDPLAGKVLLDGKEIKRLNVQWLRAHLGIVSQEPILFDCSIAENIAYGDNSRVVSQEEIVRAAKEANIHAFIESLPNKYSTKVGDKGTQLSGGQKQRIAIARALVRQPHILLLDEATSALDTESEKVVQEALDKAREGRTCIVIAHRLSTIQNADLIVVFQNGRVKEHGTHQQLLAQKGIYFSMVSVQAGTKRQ

Take `COc1cccc(OC)c1/C=C/C(=O)c1ccc(C(=O)/C=C/c2c(OC)cccc2OC)cc1`: the 50% effective concentration (EC50) in data set [1] came to 200 nM; in data set [3], 210 nM; in data set [5], 126 nM; in data set [9] it was 15 nM. The molecule further showed an IC50 in [2] of 190 nM. The inhibition at 0.5 h, 5 µM on ABCG2 came out at 108%. Also, the “inhibition (INH)” value in data set [4] is “Not Active”; in data set [6], “Active”; in [7], “Not Active”; in data set [8], “Not Active”. Moreover, the Activity entry in the data set on HEK293 is given as “Non-toxic”. In addition, the “Ratio EC50” value (with PANC-1; in data set [10]) was 3 throughout. Further, the fold induction at 0.5 h on ABCG2 ATPase amounted to 1.6.

In general, EC50 refers to the concentration at which the effect is half-maximal. As usually defined, the IC50 is the midpoint of a concentration-inhibition curve. A low value points to higher potency. A word on the inhibition: it is the change of the read-out against control, counted positive when it falls.
